# Assay results as given in ChEMBL document CHEMBL4346670, “Discovery of Novel Janus Kinase (JAK) and Histone Deacetylase (HDAC) Dual Inhibitors for the Treatment of Hematological Malignancies” (J Med Chem, 2019).
# Assays:
# [1] = molecular target: T1, Tyrosine-protein kinase JAK3 (Homo sapiens, UniProt P52333); test: Inhibition of recombinant human JAK3 using Ulight-CAGAGAIETDKEYYTVKD as substrate measured after 60 mins by LANCE assay
# T1 sequence (P52333 whole entry): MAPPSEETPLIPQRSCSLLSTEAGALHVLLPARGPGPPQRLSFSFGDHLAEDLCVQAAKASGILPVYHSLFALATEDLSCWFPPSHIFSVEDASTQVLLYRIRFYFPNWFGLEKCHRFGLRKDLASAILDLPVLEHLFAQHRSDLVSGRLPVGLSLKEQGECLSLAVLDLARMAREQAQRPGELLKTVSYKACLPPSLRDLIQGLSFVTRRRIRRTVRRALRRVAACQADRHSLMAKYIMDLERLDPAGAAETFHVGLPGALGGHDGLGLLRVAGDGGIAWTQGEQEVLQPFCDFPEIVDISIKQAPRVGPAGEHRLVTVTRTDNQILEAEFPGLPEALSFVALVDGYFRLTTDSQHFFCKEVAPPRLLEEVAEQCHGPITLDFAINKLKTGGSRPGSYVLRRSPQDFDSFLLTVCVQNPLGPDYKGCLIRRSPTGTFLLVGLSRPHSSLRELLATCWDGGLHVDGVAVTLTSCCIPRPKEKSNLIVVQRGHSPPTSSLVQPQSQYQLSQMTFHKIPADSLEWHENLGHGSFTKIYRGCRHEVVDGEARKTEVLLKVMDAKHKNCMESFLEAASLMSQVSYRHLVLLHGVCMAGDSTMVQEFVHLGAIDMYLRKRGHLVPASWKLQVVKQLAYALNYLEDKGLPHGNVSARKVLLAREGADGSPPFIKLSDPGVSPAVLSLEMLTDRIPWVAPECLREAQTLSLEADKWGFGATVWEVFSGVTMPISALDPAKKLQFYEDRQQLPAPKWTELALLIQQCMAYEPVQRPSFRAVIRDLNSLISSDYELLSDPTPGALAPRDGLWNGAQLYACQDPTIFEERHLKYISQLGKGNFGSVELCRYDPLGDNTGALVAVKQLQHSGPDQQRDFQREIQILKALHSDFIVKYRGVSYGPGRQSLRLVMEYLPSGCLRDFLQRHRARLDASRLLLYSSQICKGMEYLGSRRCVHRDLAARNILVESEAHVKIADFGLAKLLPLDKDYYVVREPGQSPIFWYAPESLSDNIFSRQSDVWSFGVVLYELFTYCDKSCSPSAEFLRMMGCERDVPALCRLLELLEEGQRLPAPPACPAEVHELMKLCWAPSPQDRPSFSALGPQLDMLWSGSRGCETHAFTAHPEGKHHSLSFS
# Histone deacetylase 8 = molecular target: T2, Histone deacetylase 8 (Homo sapiens, UniProt Q9BY41); test: Inhibition of HDAC8 (unknown origin) using Boc-Lys(trifluoroacetyl)-AMC as substrate preincubated for 5 mins followed by substrate addition and measured after 30 mins by fluorescence assay
# T2 sequence (Q9BY41 whole entry): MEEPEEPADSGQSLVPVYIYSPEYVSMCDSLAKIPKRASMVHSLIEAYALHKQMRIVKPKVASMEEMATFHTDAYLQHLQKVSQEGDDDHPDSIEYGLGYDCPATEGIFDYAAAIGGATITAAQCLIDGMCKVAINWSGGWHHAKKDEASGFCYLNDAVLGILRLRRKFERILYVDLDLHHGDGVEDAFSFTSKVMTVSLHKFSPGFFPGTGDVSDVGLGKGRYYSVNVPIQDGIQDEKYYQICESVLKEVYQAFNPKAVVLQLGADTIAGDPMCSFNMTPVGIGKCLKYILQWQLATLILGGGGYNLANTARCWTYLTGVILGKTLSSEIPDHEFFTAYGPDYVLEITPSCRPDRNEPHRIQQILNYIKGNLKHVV
# [2] = MRT (0 to t) in CD1(ICR) mouse at 1 mg/kg, ip by LC-MS/MS analysis; assay type: ADME, organism-based; details: in vivo
# [3] = MRT (0 to t) in CD1(ICR) mouse at 1 mg/kg, iv by LC-MS/MS analysis; assay type: ADME, organism-based; details: in vivo
# [4] = Half life in rat liver microsomes at 1 uM in presence of NADPH cofactor for phase 1 metabolism and measured upto 60 mins by LC-MS/MS analysis; assay type: ADME, Microsome
# Summary of the method: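 Liver microsomes (rat or human) incubated with compound at 37 °C, with NADPH for phase I or UDPGA for phase II. Reactions stopped in acetonitrile at set time points, vortexed 5 min, stored at -80 °C. Parent remaining in supernatant measured by LC-MS/MS. t1/2 = -0.693/k, with k the slope of ln fraction remaining versus time.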
# [5] = molecular target: Calcium/calmodulin-dependent protein kinase type 1 (Homo sapiens) (UniProt Q14012); test: Inhibition of recombinant human CAMK1alpha at 20 nM using CREBtide as substrate measured after 30 mins by LANCE assay relative to control
# Calcium/calmodulin-dependent protein kinase type 1 (Homo sapiens), sequence (Q14012 whole entry, looked up): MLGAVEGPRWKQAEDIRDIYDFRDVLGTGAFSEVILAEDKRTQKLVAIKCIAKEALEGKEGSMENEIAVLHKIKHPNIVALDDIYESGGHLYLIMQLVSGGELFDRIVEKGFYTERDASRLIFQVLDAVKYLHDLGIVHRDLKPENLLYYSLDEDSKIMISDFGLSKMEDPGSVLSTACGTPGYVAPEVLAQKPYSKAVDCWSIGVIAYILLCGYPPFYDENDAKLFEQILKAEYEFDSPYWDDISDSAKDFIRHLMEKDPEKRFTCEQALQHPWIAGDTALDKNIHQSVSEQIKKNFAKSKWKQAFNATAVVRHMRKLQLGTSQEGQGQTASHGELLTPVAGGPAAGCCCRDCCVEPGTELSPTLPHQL
# Summary of the method: (§1)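 Single-concentration screen within an 85-kinase panel run by a contract lab, with each compound tested at 20 nM and 200 nM. Human recombinant enzymes were used. Activity was quantified as phosphorylation of a peptide substrate read by LANCE time-resolved detection, and inhibition was expressed relative to control, using the same format as the JAK assay.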
# [6] = molecular target: Cyclin-dependent kinase 6 (Homo sapiens) (UniProt Q00534); test: Inhibition of recombinant human CDK6 at 20 nM using Ulight-CFFKNIVTPRTPPPSQGK-amide as substrate measured after 60 mins by LANCE assay relative to control; summary of the method: as §1
# Cyclin-dependent kinase 6 (Homo sapiens), sequence (Q00534 whole entry): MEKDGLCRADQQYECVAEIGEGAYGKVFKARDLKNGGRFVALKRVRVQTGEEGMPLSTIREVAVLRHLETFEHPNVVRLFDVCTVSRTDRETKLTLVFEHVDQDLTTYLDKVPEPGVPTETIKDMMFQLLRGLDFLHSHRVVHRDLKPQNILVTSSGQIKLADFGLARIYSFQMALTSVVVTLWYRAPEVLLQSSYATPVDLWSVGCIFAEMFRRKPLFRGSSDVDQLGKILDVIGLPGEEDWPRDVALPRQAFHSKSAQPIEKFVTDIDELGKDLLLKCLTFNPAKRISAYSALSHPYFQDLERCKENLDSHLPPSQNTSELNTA
# [7] = molecular target: Mitogen-activated protein kinase 8 (Homo sapiens) (UniProt P45983); test: Inhibition of recombinant human JNK1 at 200 nM using Ulight-CFFKNIVTPRTPPPSQGK-amide as substrate measured after 60 mins by LANCE method relative to control
# Mitogen-activated protein kinase 8 (Homo sapiens), sequence (P45983 whole entry): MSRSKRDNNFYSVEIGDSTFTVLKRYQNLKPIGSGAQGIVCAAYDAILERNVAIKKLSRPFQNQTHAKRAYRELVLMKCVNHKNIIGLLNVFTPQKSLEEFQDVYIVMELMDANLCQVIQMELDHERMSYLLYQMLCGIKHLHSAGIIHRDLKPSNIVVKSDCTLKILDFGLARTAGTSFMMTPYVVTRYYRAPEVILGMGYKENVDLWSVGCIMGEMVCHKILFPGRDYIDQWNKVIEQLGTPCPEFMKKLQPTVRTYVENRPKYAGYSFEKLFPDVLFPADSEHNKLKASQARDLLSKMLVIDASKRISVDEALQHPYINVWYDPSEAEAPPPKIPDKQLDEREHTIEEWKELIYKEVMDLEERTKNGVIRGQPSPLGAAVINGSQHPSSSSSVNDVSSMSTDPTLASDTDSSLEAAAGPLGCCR
# Summary of the method: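 Part of an 85-kinase selectivity panel run by a contract lab, with the test compound at 20 nM and at 200 nM. Each human recombinant kinase's phosphorylation of its peptide substrate was measured following the JAK assay method. Activity is given as percent inhibition.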
# [8] = molecular target: Ribosomal protein S6 kinase alpha-4 (Homo sapiens) (UniProt O75676); test: Inhibition of recombinant human MSK2 at 20 nM using biotinyl-beta […] AAAARARTSSFAEPG after 15 mins by HTRF method relative to control
# Ribosomal protein S6 kinase alpha-4 (Homo sapiens), sequence (O75676 whole entry, looked up): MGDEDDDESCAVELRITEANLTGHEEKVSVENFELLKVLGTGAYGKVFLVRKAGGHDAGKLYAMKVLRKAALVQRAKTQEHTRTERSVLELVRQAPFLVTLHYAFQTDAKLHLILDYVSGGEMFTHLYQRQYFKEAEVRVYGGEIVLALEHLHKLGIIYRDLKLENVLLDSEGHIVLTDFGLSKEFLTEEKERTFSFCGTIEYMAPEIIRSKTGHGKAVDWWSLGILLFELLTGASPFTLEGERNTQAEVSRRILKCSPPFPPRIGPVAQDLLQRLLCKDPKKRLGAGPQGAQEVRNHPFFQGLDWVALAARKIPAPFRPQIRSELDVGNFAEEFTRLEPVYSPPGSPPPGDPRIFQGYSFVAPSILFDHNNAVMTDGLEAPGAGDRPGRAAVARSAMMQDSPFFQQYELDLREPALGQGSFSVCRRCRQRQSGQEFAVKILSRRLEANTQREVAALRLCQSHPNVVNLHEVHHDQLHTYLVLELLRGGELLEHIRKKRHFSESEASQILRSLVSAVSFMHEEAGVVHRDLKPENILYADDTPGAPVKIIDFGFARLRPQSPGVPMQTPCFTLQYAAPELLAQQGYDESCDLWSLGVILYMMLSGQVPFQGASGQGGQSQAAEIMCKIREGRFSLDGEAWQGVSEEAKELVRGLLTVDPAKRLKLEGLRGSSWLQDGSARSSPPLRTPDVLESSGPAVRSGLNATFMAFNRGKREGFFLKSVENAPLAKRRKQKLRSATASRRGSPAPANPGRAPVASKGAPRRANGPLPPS
# Homo sapiens = organism: Homo sapiens; test: Inhibition of recombinant human PKA at 20 nM using Ulight-RRRSLLE peptide as substrate measured after 10 mins by LANCE assay relative to control
# [9] = molecular target: cAMP-dependent protein kinase catalytic subunit PRKX (Homo sapiens) (UniProt P51817); test: Inhibition of recombinant human PRKX at 20 nM using Ulight-RRRSLLE as substrate measured after 30 mins by LANCE method relative to control
# cAMP-dependent protein kinase catalytic subunit PRKX (Homo sapiens), sequence (P51817 whole entry): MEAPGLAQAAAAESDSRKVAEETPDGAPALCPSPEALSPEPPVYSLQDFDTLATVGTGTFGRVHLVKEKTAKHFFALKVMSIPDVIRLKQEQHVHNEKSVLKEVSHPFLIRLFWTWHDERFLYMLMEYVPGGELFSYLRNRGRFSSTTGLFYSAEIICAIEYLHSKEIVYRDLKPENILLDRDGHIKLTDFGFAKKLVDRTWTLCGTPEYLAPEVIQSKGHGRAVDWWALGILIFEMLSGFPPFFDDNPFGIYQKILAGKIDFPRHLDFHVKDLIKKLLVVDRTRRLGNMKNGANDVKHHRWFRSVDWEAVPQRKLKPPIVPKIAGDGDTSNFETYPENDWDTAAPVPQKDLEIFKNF
# [10] = molecular target: Testis-specific serine/threonine-protein kinase 1 (Homo sapiens) (UniProt Q9BXA7); test: Inhibition of recombinant human TSSK1 at 20 nM using Ulight-RRRSLLE as substrate measured after 60 mins by LANCE method relative to control
# Testis-specific serine/threonine-protein kinase 1 (Homo sapiens), sequence (Q9BXA7 whole entry): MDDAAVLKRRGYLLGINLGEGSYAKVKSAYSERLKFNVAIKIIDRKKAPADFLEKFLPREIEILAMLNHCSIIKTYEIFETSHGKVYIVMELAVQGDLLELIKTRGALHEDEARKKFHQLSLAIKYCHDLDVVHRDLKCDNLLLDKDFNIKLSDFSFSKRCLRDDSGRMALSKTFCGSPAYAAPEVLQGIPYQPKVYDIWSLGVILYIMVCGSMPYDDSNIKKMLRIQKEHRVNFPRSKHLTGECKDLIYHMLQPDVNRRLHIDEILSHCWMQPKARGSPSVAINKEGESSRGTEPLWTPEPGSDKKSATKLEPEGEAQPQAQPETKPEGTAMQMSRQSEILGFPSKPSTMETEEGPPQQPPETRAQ
# [11] = molecular target: Vascular endothelial growth factor receptor 1 (Homo sapiens) (UniProt P17948); test: Inhibition of recombinant human FLT1 at 200 nM using Ulight-TK peptide as substrate measured after 15 mins by LANCE method relative to control; summary of the method: as §1
# Vascular endothelial growth factor receptor 1 (Homo sapiens), sequence (P17948 whole entry): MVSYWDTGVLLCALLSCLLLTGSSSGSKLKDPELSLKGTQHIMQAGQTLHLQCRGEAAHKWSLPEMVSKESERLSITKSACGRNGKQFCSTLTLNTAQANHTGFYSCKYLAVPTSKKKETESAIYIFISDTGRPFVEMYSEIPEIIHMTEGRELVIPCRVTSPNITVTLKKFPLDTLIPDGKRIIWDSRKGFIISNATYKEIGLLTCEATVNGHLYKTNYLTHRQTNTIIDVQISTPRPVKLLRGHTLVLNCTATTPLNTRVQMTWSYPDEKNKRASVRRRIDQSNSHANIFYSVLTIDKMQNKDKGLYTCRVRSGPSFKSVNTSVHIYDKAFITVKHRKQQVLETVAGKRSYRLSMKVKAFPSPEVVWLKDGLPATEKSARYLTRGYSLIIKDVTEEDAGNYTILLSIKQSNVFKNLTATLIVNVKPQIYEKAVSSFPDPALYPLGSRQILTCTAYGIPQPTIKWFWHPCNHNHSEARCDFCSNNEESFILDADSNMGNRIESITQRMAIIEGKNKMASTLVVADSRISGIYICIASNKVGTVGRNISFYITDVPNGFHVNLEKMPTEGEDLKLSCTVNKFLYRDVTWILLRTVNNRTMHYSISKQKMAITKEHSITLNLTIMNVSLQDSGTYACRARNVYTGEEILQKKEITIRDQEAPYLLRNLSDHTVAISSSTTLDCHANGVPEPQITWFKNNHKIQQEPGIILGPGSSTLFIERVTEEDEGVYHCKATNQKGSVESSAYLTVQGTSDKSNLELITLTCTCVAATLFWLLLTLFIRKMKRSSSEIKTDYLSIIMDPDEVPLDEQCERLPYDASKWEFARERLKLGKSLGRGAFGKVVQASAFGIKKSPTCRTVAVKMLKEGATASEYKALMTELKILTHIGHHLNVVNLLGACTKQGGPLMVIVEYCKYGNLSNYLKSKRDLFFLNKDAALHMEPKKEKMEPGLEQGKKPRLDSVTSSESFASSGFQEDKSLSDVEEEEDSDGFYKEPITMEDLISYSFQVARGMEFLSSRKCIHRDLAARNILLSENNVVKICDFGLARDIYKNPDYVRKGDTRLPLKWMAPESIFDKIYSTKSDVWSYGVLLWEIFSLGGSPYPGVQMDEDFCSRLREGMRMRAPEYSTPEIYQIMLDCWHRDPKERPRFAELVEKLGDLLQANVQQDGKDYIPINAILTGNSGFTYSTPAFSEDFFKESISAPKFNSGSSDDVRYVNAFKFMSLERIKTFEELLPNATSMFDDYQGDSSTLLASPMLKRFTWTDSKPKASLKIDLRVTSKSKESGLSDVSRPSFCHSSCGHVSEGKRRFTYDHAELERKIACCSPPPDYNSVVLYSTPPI
IC50 [1],IC50 (Histone deacetylase 8),MRT last [2],MRT last [3],half-life at 1 µM [4],inhibition [5],inhibition [6],inhibition [7],inhibition [8],inhibition (Homo sapiens),inhibition [9],inhibition [10],inhibition [11],SMILES
7.4 nM,2470 nM,21.6 min,16.2 min,14.6 min,2%,10%,13%,-2%,-10%,-1%,-3%,61%,O=C(CCCCCn1cc(Nc2ncc(Cl)c(Nc3ccc(Cl)cc3)n2)cn1)NO
3.3 nM,840 nM,–,–,–,–,–,–,–,–,–,–,–,O=C(CCCCCCn1cc(Nc2ncc(Cl)c(Nc3cccc(Cl)c3)n2)cn1)NO
